ChEMBL document CHEMBL3421528, “Synthesis and evaluation of fluorinated fingolimod (FTY720) analogues for sphingosine-1-phosphate receptor molecular imaging by positron emission tomography” (J Med Chem, 2015)

Assays:
Mus musculus [1] = assay: In vivo inhibition of S1P1 receptor in mouse assessed as reduction of peripheral blood CD8+ cells at 1.25 mg/kg, ip after 24 hrs by flow cytometric analysis relative to control; type: functional; conditions: in the assay text read “CD4+ cells” for “CD8+ cells”, route intraperitoneal
How it was run: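 Compound given intraperitoneally at 1.25 mg/kg in 0.9% NaCl (0.2 mg/mL); blood taken retro-orbitally into EDTA after 24 h. Lymphocytes counted by flow cytometry after red-cell lysis and compared with untreated mice. Mean ± SEM, n ≥ 3 independent experiments; p < 0.05 versus control.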

Mus musculus [2] = assay: In vivo inhibition of S1P1 receptor in mouse assessed as peripheral blood B cells at 1.25 mg/kg, ip after 24 hrs by flow cytometric analysis (reference value: 4.72 +/- 0.53 10^6/ml); type: functional; conditions: route intraperitoneal
Mus musculus [3] = assay: In vivo inhibition of S1P1 receptor in mouse assessed as peripheral blood CD8+ cells at 1.25 mg/kg, ip after 24 hrs by flow cytometric analysis (reference value: 0.48 +/- 0.05 10^6/ml); type: functional; conditions: route intraperitoneal
Mus musculus [4] = assay: In vivo inhibition of S1P1 receptor in mouse assessed as peripheral blood WBC at 1.25 mg/kg, ip after 24 hrs by flow cytometric analysis (reference value: 8.94 +/- 0.59 10^6/ml); type: functional; conditions: route intraperitoneal
[5] = molecular target: Sphingosine 1-phosphate receptor 1 (Homo sapiens) (UniProt P21453); assay: Agonist activity at human S1P1 receptor overexpressed in CHO cells assessed as p44/42 MAPK phosphorylation at 1 uM by Western blot analysis; type: cell-based; conditions: TDE = time-dependent effect
Sphingosine 1-phosphate receptor 1 (Homo sapiens), sequence (P21453 whole entry): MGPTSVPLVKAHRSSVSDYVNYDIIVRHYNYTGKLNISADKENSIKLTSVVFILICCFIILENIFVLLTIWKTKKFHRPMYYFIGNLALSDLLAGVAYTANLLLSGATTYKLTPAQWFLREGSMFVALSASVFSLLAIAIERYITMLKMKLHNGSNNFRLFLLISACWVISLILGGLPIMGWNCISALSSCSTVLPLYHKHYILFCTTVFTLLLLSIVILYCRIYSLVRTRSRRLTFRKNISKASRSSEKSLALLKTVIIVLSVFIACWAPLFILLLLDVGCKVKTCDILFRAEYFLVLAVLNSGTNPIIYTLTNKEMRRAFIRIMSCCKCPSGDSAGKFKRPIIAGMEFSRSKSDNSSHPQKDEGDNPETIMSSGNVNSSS
How it was run: (§1)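 Stably transfected CHO cells overexpressing human S1P1 or S1P3 receptor, serum-starved overnight, then stimulated with test compounds alongside S1P in the same experiment for the indicated times. Cells lysed and lysates resolved on 12% SDS-PAGE gels for Western blot read-out.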

[6] = molecular target: Sphingosine 1-phosphate receptor 3 (Homo sapiens) (UniProt Q99500); assay: Agonist activity at human S1P3 receptor overexpressed in CHO cells assessed as p44/42 MAPK phosphorylation at 1 uM by Western blot analysis; type: cell-based; conditions: TDE = time-dependent effect; how it was run: as §1
Sphingosine 1-phosphate receptor 3 (Homo sapiens), sequence (Q99500 whole entry): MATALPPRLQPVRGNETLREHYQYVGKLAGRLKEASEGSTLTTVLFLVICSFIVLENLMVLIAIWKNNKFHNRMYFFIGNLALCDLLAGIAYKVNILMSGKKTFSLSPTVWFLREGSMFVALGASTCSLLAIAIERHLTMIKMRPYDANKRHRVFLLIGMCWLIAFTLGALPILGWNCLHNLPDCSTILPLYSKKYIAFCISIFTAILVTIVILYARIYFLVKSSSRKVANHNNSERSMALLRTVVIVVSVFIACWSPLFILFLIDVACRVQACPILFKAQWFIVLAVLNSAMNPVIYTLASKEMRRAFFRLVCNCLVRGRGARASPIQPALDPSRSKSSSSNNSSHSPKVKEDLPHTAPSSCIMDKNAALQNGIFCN

Mus musculus [7] = assay: In vivo inhibition of S1P1 receptor in mouse assessed as reduction of peripheral blood CD4+ cells at 1.25 mg/kg, ip after 24 hrs by flow cytometric analysis relative to control
Lung [8] = assay: Drug uptake in wild type C57BL/6 mouse lung at 400 KBq/g, iv measured at 90 mins by PET/CT analysis; type: ADME, organism-based; conditions: in vivo, 1.5 h
How it was run: (§2)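 Male C57BL/6 wild-type mice, 13 weeks old, 21−26 g (n = 4), anaesthetised with isoflurane/O₂. 18F tracer given as a tail-vein bolus of 400 kBq/g in 100 μL, flushed with 100 μL saline. Dynamic list-mode PET was acquired, with CT-defined volumes of interest over the organs. Uptake was expressed as counts/mL in the VOI divided by total mouse counts ×100 (%ID/mL). Time-activity curves ran 0−90 min p.i.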

Bone = assay: Drug uptake in wild type C57BL/6 mouse bone at 400 KBq/g, iv measured at 90 mins by PET/CT analysis; type: ADME, organism-based, Bone element; conditions: in vivo, 1.5 h; how it was run: as §2
Lung [9] = assay: Drug uptake in wild type C57BL/6 mouse lung at 400 KBq/g, iv measured at 20 mins by PET/CT analysis; type: ADME, organism-based; conditions: in vivo; how it was run: as §2
Kidney = assay: Drug uptake in wild type C57BL/6 mouse kidney at 400 KBq/g, iv measured at 90 mins by PET/CT analysis; type: ADME, organism-based; conditions: in vivo, 1.5 h; how it was run: as §2
Mus musculus [10] = assay: Drug uptake in wild type C57BL/6 mouse body parts at 400 KBq/g, iv measured at 90 mins by PET/CT analysis; type: ADME, organism-based; conditions: in vivo, 1.5 h; how it was run: as §2
Spleen [11] = assay: Drug uptake in wild type C57BL/6 mouse spleen at 400 KBq/g, iv measured at 10 mins by PET/CT analysis; type: ADME, organism-based; conditions: in vivo; how it was run: as §2
[12] = Drug uptake in wild type C57BL/6 mouse myocardium at 400 KBq/g, iv measured at 10 mins by PET/CT analysis; type: ADME, organism-based; conditions: in vivo; how it was run: as §2
Liver = assay: Drug uptake in wild type C57BL/6 mouse liver at 400 KBq/g, iv measured at 10 mins by PET/CT analysis; type: ADME, organism-based; conditions: in vivo; how it was run: as §2
Blood = assay: Drug uptake in wild type C57BL/6 mouse blood at 400 KBq/g, iv measured at 90 mins by PET analysis; type: ADME, organism-based; conditions: in vivo, 1.5 h; how it was run: as §2
Serum = assay: Metabolic stability in human serum assessed as retention time at 8.7 MBq at 37 degC after 90 mins by HPLC analysis; type: ADME, cell-free; conditions: 1.5 h
How it was run: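 Formulated 18F tracer (20 μL, 8.7 MBq) was added to 200 μL human serum and incubated at 37 °C. Samples were taken at 10, 30, 60 and 90 min and quenched in MeOH/CH₂Cl₂ 1:1. After centrifugation, supernatants were analysed by C18 radio-HPLC (10−90% CH₃CN/0.1% TFA gradient over 15 min, 1.0 mL/min, 254 nm).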

Spleen [13] = assay: Drug uptake in wild type C57BL/6 mouse spleen at 400 KBq/g, iv measured at 30 mins by PET/CT analysis; type: ADME, organism-based; conditions: in vivo, 0.5 h; how it was run: as §2

Drug uptake (Lung [8]) [%ID/ml]	Drug uptake (Bone)	Drug uptake (Lung [9]) [%ID/ml]	Drug uptake (Kidney) [%ID/ml]	Drug uptake (Mus musculus [10])	Drug uptake [12] [%ID/ml]	Drug uptake (Liver) [%ID/ml]	Drug uptake (Blood) [%ID/ml]	SMILES	inhibition in vivo at 1.25 mg/kg (Mus musculus [1]) [%]	Activity (Mus musculus [2]) [×10⁶ /ml]	Activity (Mus musculus [3]) [×10⁶ /ml]	Activity (Mus musculus [4]) [×10⁶ /ml]	Activity [5]	Activity [6]	other results
								NC(CO)(CO)CCc1ccc(CCCCCCCCF)cc1	95	1.03	0.03	3.04			
								NC(CO)(CO)CCc1ccc(CCCCCCF)cc1	59	2.23	0.25	4.91			
								CCCCCCCCCCCCC/C=C/[C@@H](O)[C@@H](N)COP(=O)(O)O					tde	tde	
								NC(CO)(CCc1ccc(CCCCCCCCF)cc1)COP(=O)(O)O (stereo not given)		1.05	0.14	3.93	tde	tde	inhibition in vivo at 1.25 mg/kg (Mus musculus [7]): 89%
4	Not Active	5	20	Not Active	8	25	4	NC(CO)(CO)CCc1ccc(CCCCCC[18F])cc1							Drug uptake (Spleen [11]): 7 %ID/ml
4.8	Not Active	6.4	20	Not Active	8.6	25	4	NC(CO)(CO)CCc1ccc(CCCCCCCC[18F])cc1							Retention_time (Serum): 11.15 min; Drug uptake (Spleen [13]): 7.8 %ID/ml
